Measurements from ChEMBL document CHEMBL2016487, “Pyrazolopyrimidines as dual Akt/p70S6K inhibitors” (Bioorg Med Chem Lett, 2012).

How the values were obtained:
[1] = molecular target: T1, RAC-alpha serine/threonine-protein kinase (Homo sapiens, UniProt P31749); assay: Inhibition of AKT1-mediated GSK3beta phosphorylation in human PC3 cells after 3 hrs by chemiluminescence assay; type: cell-based, PC-3
In short: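 PC-3 cells seeded at 7.5 × 10³ cells/well, grown 24 h, then serum-starved 24 h. Compound treatment 3 h in triplicate (0.2% DMSO final), followed by 100 ng/ml IGF1 for 30 min. Fixed and processed as a cell ELISA using anti-phospho-GSK3β (S9) and anti-total-GSK3β antibodies, chemiluminescent read-out.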

[2] = molecular target: T2, Ribosomal protein S6 kinase beta-1 (Homo sapiens, UniProt P23443); assay: Inhibition of p70S6K-mediated ribosomal protein S6 phosphorylation in human PC3 cells after 3 hrs by chemiluminescence assay; type: cell-based, PC-3
In short: (§1)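 A549 or PC-3 cells seeded at 7.5 × 10³ cells/well in DMEM with heat-inactivated 10% FBS, 1% penicillin–streptomycin, 1% non-essential amino acids, grown 48 h at 37 °C, 5% CO₂. Treated 3 h with compound at 1.2–300 nM, triplicate, 0.2% DMSO final. Fixed in 4% formaldehyde, blocked, probed with anti-phospho-S6 (Ser240/244) and anti-total-S6 overnight at 4 °C, chemiluminescent read-out.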

[3] = molecular target: T1, RAC-alpha serine/threonine-protein kinase; assay: Inhibition of AKT1 after 3 hrs by luciferase based chemiluminescence assay
[4] = molecular target: T2, Ribosomal protein S6 kinase beta-1; assay: Inhibition of p70S6K-mediated ribosomal protein S6 phosphorylation in human A549 cells after 3 hrs by chemiluminescence assay; type: cell-based; in short: as §1
[5] = molecular target: T2, Ribosomal protein S6 kinase beta-1; assay: Inhibition of p70S6K after 3 hrs by luciferase based chemiluminescence assay
[6] = Volume of distribution in rat at 2.5 mg/kg; type: ADME, organism-based; design: dose 2.5 mg/kg; conditions: in vivo
[7] = Plasma concentration in mouse at 100 mg/kg after 1 hr; type: ADME, organism-based; design: dose 100 mg/kg
In short: (§2)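 Mouse plasma levels measured 1 and 4 h after a 100 mg/kg dose.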

[8] = Oral bioavailability in rat at 2.5 mg/kg; type: ADME, organism-based; conditions: in vivo
[9] = Clearance in rat at 2.5 mg/kg; type: ADME, organism-based; design: dose 2.5 mg/kg; conditions: in vivo
[10] = Half life in rat at 2.5 mg/kg, iv; type: ADME, organism-based; design: dose 2.5 mg/kg, route intravenous; conditions: in vivo
[11] = Cmax in rat at 2.5 mg/kg, iv; type: ADME, organism-based; design: dose 2.5 mg/kg, route intravenous; conditions: in vivo
[12] = Cmax in rat at 2.5 mg/kg, po; type: ADME, organism-based; design: dose 2.5 mg/kg, route oral; conditions: in vivo
[13] = Half life in rat at 2.5 mg/kg, po; type: ADME, organism-based; design: dose 2.5 mg/kg, route oral; conditions: in vivo
[14] = system: Rattus norvegicus; assay: Dose normalized AUC in rat at 2.5 mg/kg, iv; type: ADME, organism-based; design: dose 2.5 mg/kg, route intravenous; conditions: in vivo
[15] = Plasma concentration in mouse at 100 mg/kg after 4 hrs; type: ADME, organism-based; design: dose 100 mg/kg; in short: as §2
[16] = system: Rattus norvegicus; assay: Dose normalized AUC in rat at 2.5 mg/kg, po; type: ADME, organism-based; design: dose 2.5 mg/kg, route oral; conditions: in vivo

T2 sequence (P23443 whole entry): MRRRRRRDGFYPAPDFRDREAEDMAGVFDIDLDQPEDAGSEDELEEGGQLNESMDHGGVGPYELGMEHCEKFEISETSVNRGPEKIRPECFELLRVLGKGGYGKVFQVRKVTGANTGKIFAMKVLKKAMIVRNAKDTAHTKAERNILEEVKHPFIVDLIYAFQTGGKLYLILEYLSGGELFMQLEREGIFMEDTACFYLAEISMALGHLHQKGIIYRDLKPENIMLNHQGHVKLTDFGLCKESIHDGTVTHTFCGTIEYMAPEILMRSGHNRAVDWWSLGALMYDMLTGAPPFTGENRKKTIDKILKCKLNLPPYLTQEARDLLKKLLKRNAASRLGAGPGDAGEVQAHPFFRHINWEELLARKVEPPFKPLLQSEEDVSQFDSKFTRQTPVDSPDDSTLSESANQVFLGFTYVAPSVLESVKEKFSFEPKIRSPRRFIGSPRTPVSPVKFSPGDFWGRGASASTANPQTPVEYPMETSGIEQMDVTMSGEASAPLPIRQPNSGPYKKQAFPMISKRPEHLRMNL
T1 sequence (P31749 whole entry): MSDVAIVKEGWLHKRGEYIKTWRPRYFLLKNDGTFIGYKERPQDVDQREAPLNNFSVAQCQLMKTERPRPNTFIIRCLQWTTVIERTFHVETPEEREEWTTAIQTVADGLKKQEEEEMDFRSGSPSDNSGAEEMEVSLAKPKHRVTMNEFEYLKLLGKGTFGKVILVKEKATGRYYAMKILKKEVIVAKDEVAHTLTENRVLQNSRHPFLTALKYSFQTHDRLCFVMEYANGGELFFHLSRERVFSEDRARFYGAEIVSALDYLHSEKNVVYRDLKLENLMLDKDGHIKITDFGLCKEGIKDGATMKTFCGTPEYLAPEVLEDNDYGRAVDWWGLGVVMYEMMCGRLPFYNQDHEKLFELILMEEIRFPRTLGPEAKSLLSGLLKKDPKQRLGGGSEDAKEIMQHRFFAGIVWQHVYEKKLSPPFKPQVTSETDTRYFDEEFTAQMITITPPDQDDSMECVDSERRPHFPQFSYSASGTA

IC50 [1]	IC50 [2]	IC50 [3]	IC50 [4]	IC50 [5]	Vd [6]	concentration at 1 h [7]	bioavailability [8]	clearance [9]	half-life [10]	Cmax [11]	Cmax [12]	half-life [13]	AUC/dose [14]	concentration at 4 h [15]	AUC/dose [16]	Structure (SMILES)
7810 nM	190 nM	13 nM	14 nM	1 nM												Cc1c(NCCN2CCCC2)cc(C(=O)Nc2ccccc2)cc1N1CCN(c2ncnc3[nH]nc(Br)c23)CC1
730 nM	66 nM	8 nM	17 nM	2 nM	9.7 L/kg	1200 nM	11%	63.5 mL/min/kg	2.1 h	390 nM	20 nM	1.4 h	0.43 µM·kg·h/mg	1200 nM	0.05 µM·kg·h/mg	Cc1c(NCCN2CCCC2)cc(COCC(F)(F)F)cc1N1CCN(c2ncnc3[nH]nc(Br)c23)CC1
1980 nM	203 nM	7 nM	116 nM	2 nM												Cc1c(NCCN2CCCC2)cc(CCC(C)(C)C)cc1N1CCN(c2ncnc3[nH]nc(Br)c23)CC1
